Experimental findings from ChEMBL document CHEMBL4373681, “Aurantiamide-related dipeptide derivatives are formyl peptide receptor 1 antagonists” (Medchemcomm, 2019) are described below.

Non-standard residues stand in square brackets, D forms with d. Residues, ends and D or L forms follow the SMILES beside them. *: point of attachment. dCha = N[C@H](CC1CCCCC1)C(=O)O; Bz = O=C(c1ccccc1)*

Assay [1] concerns the target T1, fMet-Leu-Phe receptor (Homo sapiens, UniProt P21462).
T1 sequence (P21462 whole entry): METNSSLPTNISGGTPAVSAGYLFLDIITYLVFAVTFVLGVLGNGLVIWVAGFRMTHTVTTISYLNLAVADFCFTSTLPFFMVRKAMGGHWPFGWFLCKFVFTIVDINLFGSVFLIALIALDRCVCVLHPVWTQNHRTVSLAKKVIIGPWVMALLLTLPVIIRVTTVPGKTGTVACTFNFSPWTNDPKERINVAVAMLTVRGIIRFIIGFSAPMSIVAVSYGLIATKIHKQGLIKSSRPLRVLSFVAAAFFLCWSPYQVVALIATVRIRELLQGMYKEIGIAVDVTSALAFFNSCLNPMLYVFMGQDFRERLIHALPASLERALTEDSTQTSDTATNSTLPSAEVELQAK
Briefly: Antagonist activity against FPR1 in human neutrophils assessed as calcium mobilization preincubated for 30 mins followed by fMLF addition and measured for 5 sec for 240 sec by fluorometry.

The target in assay [2] is T2, N-formyl peptide receptor 2 (Homo sapiens, UniProt P25090).
T2 sequence (P25090 whole entry): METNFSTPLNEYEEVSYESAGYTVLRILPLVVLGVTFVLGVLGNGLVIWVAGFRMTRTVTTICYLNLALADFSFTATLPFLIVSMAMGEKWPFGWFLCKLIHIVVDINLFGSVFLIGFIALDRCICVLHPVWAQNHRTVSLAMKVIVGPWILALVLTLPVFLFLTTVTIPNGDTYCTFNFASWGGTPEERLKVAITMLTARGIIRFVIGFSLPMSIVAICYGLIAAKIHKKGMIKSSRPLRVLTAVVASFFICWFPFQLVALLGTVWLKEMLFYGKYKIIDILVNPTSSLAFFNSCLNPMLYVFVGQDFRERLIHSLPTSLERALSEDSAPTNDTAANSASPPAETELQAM
The assay is described as follows: Agonist activity at FRP2 (unknown origin) transfected in human HL60 cells assessed as calcium mobilization incubated for 30 mins and measured for 5 sec for 240 sec by fluorometry. Format: functional, cell-based. In short, it runs like this:
(§1)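 Stably transfected HL60 cells, with G418 dropped in the final culture round, loaded with Fluo-4 AM (1.25 µg/mL final) for 30 min at 37 °C in the dark. Cells were washed into HBSS with Ca2+/Mg2+ plus 10 mM HEPES, 2×10^5 cells/well. Compound added by injector, fluorescence (ex 485/em 538 nm) read every 5 s for 240 s at room temperature. Peak change over baseline in the first 3 min; EC50 by nonlinear regression.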

Another assay deals with Neutrophil. The assay is described as follows: Inhibition of fMLF-induced migration of human neutrophil preincubated for 30 mins followed by fMLF stimulation and measured after 60 mins by luminescence based assay.
In assay [3] the target is T1, fMet-Leu-Phe receptor. The assay is described as follows: Agonist activity at FPR1 in human neutrophils assessed as calcium mobilization incubated for 30 mins and measured for 5 sec for 240 sec by fluorometry. Format: functional. The method in brief: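 Neutrophils from healthy donor blood were isolated by dextran sedimentation, Histopaque 1077 gradient and hypotonic RBC lysis. They were loaded with Fluo-4 AM (1.25 µg/mL final) for 30 min at 37 °C, then resuspended in HBSS+ with 10 mM HEPES, 2×10^5 cells/well. Compound injected; fluorescence (485/538 nm) read every 5 s for 240 s at room temperature. Peak rise over baseline in the first 3 min; EC50 by nonlinear regression.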

Assay [4] has as its target T2, N-formyl peptide receptor 2. The assay is described as follows: Antagonist activity against FPR2 (unknown origin) transfected in human HL60 cells assessed as calcium mobilization preincubated for 30 mins followed by WKYMVM addition and measured for 5 sec for 240 sec by fluorometry. Type of assay: functional, cell-based. In short, it runs like this: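 FPR2-transfected HL60 cells, Fluo-4 AM-loaded (1.25 µg/mL final, 30 min, 37 °C), in HBSS+/10 mM HEPES, 2×10^5 cells/well. 30 min room-temperature compound pretreatment, then 5 nM WKYMVM. Peak fluorescence rise (485/538 nm) in the first 3 min, normalized to 5 nM WKYMVM alone (100%). IC50 by nonlinear regression of 5–6-point curves.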

The target in assay [5] is T1, fMet-Leu-Phe receptor. The assay is described as follows: Agonist activity at FPR1 (unknown origin) transfected in human HL60 cells assessed as calcium mobilization incubated for 30 mins and measured for 5 sec for 240 sec by fluorometry. Format: functional, cell-based. In short, it runs like this: as §1
For assay [6], the target named is T1, fMet-Leu-Phe receptor. The assay is described as follows: Antagonist activity against FPR1 (unknown origin) transfected in human HL60 cells assessed as calcium mobilization preincubated for 30 mins followed by fMLF addition and measured for 5 sec for 240 sec by fluorometry. Format: functional, cell-based. In short, it runs like this: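 FPR1-HL60 cells or donor neutrophils, Fluo-4 AM-loaded (1.25 µg/mL final, 30 min, 37 °C), in HBSS+/10 mM HEPES, 2×10^5 cells/well. Compound pretreatment 30 min at room temperature, then 5 nM fMLF. Peak fluorescence rise (485/538 nm) in the first 3 min was normalized to 5 nM fMLF alone (100%). IC50 from 5–6-point curves by nonlinear regression; maximal antagonist concentration ~50 μM.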

For the molecule `COC(=O)[C@H](Cc1ccccc1)NC(=O)[C@H](Cc1c[nH]c2ccccc12)NC(=O)c1ccccc1`, the IC50 at fMet-Leu-Phe receptor [1] turned out to be 2.4 µM; in the assay on Neutrophil, 1.6 µM; in assay [4] (read-out: IC50) it was 12.3 µM; at fMet-Leu-Phe receptor [6], 5.8 µM. In addition, the EC50 result (in assay [2]; at fMet-Leu-Phe receptor [3]; at fMet-Leu-Phe receptor [5]) was “Not Active” in each case.

With `COC(=O)[C@H](Cc1ccccc1)NC(=O)[C@@H](Cc1c[nH]c2ccccc12)NC(=O)c1ccccc1`, the values for the IC50 (on fMet-Leu-Phe receptor [1]; in assay [4]; on fMet-Leu-Phe receptor [6]) were 10.9 µM, “Not Active” and 37.4 µM, respectively. The EC50 entry (in assay [2]; at fMet-Leu-Phe receptor [3]; on fMet-Leu-Phe receptor [5]) was “Not Active” each time.

`COC(=O)[C@@H](Cc1ccccc1)NC(=O)[C@H](Cc1c[nH]c2ccccc12)NC(=O)C1CCCCC1`: the IC50 on fMet-Leu-Phe receptor [1] is 3.3 µM; in the assay with Neutrophil, 3.1 µM; in assay [4] it was “Not Active”; on fMet-Leu-Phe receptor [6] it was 0.54 µM. The EC50 entry (in assay [2]; at fMet-Leu-Phe receptor [3]; at fMet-Leu-Phe receptor [5]) was “Not Active” each time.

With `COC(=O)[C@@H](CC(C)C)NC(=O)[C@H](Cc1c[nH]c2ccccc12)NC(=O)c1ccccc1`, the values for the IC50 (at fMet-Leu-Phe receptor [1]; in assay [4]; on fMet-Leu-Phe receptor [6]) were 14.5 µM, “Not Active” and 24.7 µM, respectively. For the same molecule, the EC50 was 10.9 µM in assay [2] (read-out: EC50), “Not Active” at fMet-Leu-Phe receptor [3] and “Not Active” on fMet-Leu-Phe receptor [5].

Turning to `COC(=O)[C@H](NC(=O)[C@H](Cc1c[nH]c2ccccc12)NC(=O)c1ccccc1)C(C)C`, the IC50 on fMet-Leu-Phe receptor [1] is 25.3 µM; in assay [4], “Not Active”; at fMet-Leu-Phe receptor [6], 11.7 µM. Also, the EC50 result (in assay [2]; on fMet-Leu-Phe receptor [3]; on fMet-Leu-Phe receptor [5]) was “Not Active” each time.

Turning to `COC(=O)[C@@H](Cc1ccccc1)NC(=O)[C@@H](Cc1c[nH]c2ccccc12)NC(=O)c1ccccc1`, the IC50 was 31.3 µM at fMet-Leu-Phe receptor [1], “Not Active” in assay [4] and 16.5 µM at fMet-Leu-Phe receptor [6]. In addition, the EC50 result (in assay [2]; at fMet-Leu-Phe receptor [3]; at fMet-Leu-Phe receptor [5]) was “Not Active” throughout.

With `COC(=O)[C@@H](Cc1ccccc1)NC(=O)[C@H](Cc1c[nH]c2ccccc12)NC(=O)CC(C)C`, the IC50 on fMet-Leu-Phe receptor [1] was 27.7 µM; in assay [4], “Not Active”; at fMet-Leu-Phe receptor [6], 19.6 µM. Moreover, the EC50 entry (in assay [2]; on fMet-Leu-Phe receptor [3]; on fMet-Leu-Phe receptor [5]) was “Not Active” each time.

In the case of `COC(=O)[C@@H](Cc1ccccc1)NC(=O)[C@H](Cc1c[nH]c2ccccc12)NC(=O)OC(C)(C)C`, the IC50 on fMet-Leu-Phe receptor [1] is 12.6 µM; in assay [4], “Not Active”; at fMet-Leu-Phe receptor [6], 17.1 µM. The EC50 was 10.5 µM in assay [2] (read-out: EC50), “Not Active” on fMet-Leu-Phe receptor [3] and “Not Active” at fMet-Leu-Phe receptor [5].

On to `COC(=O)[C@@H](Cc1ccccc1)NC(=O)[C@H](Cc1c[nH]c2ccccc12)NC(=O)c1ccccc1`, for which the IC50 on fMet-Leu-Phe receptor [1] is 0.18 µM; with Neutrophil it was 0.48 µM; in assay [4] it was “Not Active”; on fMet-Leu-Phe receptor [6], 0.45 µM. Also, the concentration giving a half-maximal response (EC50) entry (in assay [2]; on fMet-Leu-Phe receptor [3]; on fMet-Leu-Phe receptor [5]) was “Not Active” each time.

On to `COC(=O)[C@@H](CC1CCCCC1)NC(=O)[C@H](Cc1c[nH]c2ccccc12)NC(=O)c1ccccc1` (Bz-Trp-[dCha]-OMe), for which the IC50 is 0.12 µM on fMet-Leu-Phe receptor [1], 0.62 µM in the assay with Neutrophil, “Not Active” in assay [4] and 0.67 µM at fMet-Leu-Phe receptor [6]. In addition, the EC50 result (in assay [2]; at fMet-Leu-Phe receptor [3]; at fMet-Leu-Phe receptor [5]) was “Not Active” in each case.
